Experimental findings from ChEMBL document CHEMBL1154127, “Oxidative burst inhibitory and cytotoxic indoloquinazoline and furoquinoline alkaloids from Oricia suaveolens” (J Nat Prod, 2008) are described below.

Assay [1] can be described thus: Immunomodulatory activity in whole blood assessed as inhibition of luminol-induced oxidative burst by chemiluminescence assay. The format is functional, tissue-based. In a few lines:
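Whole blood diluted 1:200 in HBSS with Ca2+ and Mg2+, preincubated 30 min with compounds at 3.1-50 µg/mL. Then serum-opsonized zymosan (20 mg/mL as added) and luminol ([…] as added) were added, and the final volume brought to 0.2 mL with HBSS++. HBSS++ alone served as control. Luminol-enhanced chemiluminescence measured, giving IC50.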

For assay [2], the system named is Neutrophil. Briefly: Immunomodulatory activity in polymorphoneutrophils assessed as inhibition of PMA-activated oxidative burst by chemiluminescence assay. The format is functional, cell-based.
The subject of assay [3] is Neutrophil. In words: Immunomodulatory activity in polymorphoneutrophils assessed as inhibition of zymosan-activated oxidative burst by chemiluminescence assay. The format is functional, cell-based. A digest of the protocol: (§1)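 Luminol-enhanced chemiluminescence on isolated neutrophils (1 × 10^7) in HBSS with Ca2+ and Mg2+. Cells preincubated 30 min with compounds at 3.1-50 µg/mL. Burst triggered with serum-opsonized zymosan (20 mg/mL as added), followed by luminol ([…] as added). Final volume adjusted to 0.2 mL with HBSS++, which also served as control. Read-out is IC50.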

The test system of assay [4] is Neutrophil. Briefly: Immunomodulatory activity in polymorphoneutrophils assessed as inhibition of luminol-induced oxidative burst by chemiluminescence assay. It counts as functional, cell-based. In a few lines:
as §1

For another assay, the system named is A549. Briefly: Cytotoxicity against human A549 cells by SRB assay. The format is functional, cell-based. In a few lines: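 A549 lung adenocarcinoma cells, freshly trypsinized, seeded at 1 × 10^4 cells per well. Compounds added from a DMSO-diluted stock. Cultured 3 days, then attached cells stained with sulforhodamine B and dye solubilized in DMSO. Absorbance read at 550 nm. IC50 is the concentration reducing cell growth by 50%. Cisplatin served as positive control.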

Structures are written as SMILES. Activity calls are given as the source filed them. The calls are words filed in the database; no cut-off is given here. Bounds are passed on as bounds.

Turning to `COc1ccc2c(=O)n3c(nc2c1)-c1[nH]c2cc4c(cc2c1CC3)OCO4` [ORISUAVEOLINE B], the IC50 was found to be 31.8 µM in assay [1] and 22.4 µM in the assay with Neutrophil [4]. The outcome with Neutrophil [2] was inactive. In addition, the Activity entry with Neutrophil [3] was “Dose-dependent effect”.

Turning to `CC1(C)O[C@H]2CC(=O)OC[C@]23[C@H]2CC[C@@]4(C)[C@H](c5ccoc5)OC(=O)[C@H]5O[C@]54[C@]2(C)C(=O)C[C@@H]13` [LIMONIN], the values for the IC50 (in assay [1]; in the assay with Neutrophil [4]) were 26.1 µM and 38.2 µM, respectively. Also, in the assay with Neutrophil [2], the result was inactive. Further, the Activity result in the assay on Neutrophil [3] is “Dose-dependent effect”.

As for `COc1cc2nc3occc3c(OC)c2cc1OC` [KOKUSAGININE], the IC50 was found to be 74.9 µM in assay [1] and 61.8 µM in the assay with Neutrophil [4]. For the same molecule, in the assay on Neutrophil [2], the result was inactive. Further, the Activity result in the assay on Neutrophil [3] is “Dose-dependent effect”.

`COc1c2c(cc3nc4occc4c(OC)c13)OCO2` yielded an IC50 in the assay with A549 of 7.9 µM.

Consider `COc1ccc2c(=O)n3c(nc2c1)-c1[nH]c2ccccc2c1CC3`, for which the IC50 in assay [1] is 48.8 µM; in the assay with A549, more than 10 µM; in the assay with Neutrophil [4], 27.4 µM. Further, the outcome with Neutrophil [2] was inactive. Moreover, the Activity result in the assay with Neutrophil [3] was “Dose-dependent effect”.

With `COc1c2ccoc2nc2c(O)c3c(c(CC=C(C)C)c12)OCO3` [TECLEAVERDOORNINE], the IC50 in assay [1] is 54.4 µM; in the assay with Neutrophil [4] it was 21.2 µM. For the same molecule, the result in the assay on Neutrophil [2] was inactive. Besides, in the assay with Neutrophil [3], the Activity entry is “Dose-dependent effect”.

In the case of `O=c1c2ccc(O)cc2nc2n1CCc1c-2[nH]c2ccccc12` [ORISUAVEOLINE A], in the assay on A549, the IC50 was more than 10 µM.

For `CC(C)Cc1ccc(C(C)C(=O)O)cc1` (stereo unspecified) [IBUPROFEN], the results for the IC50 (in assay [1]; in the assay with Neutrophil [4]) were 54.3 µM and 12.1 µM, respectively.

`COc1ccc2c(OC)c3ccoc3nc2c1OC` [SKIMMIANINE]: the IC50 in assay [1] is 51.3 µM; in the assay with A549 it was more than 10 µM; with Neutrophil [4], 35.5 µM. In the assay on Neutrophil [2], the outcome was inactive. Moreover, the Activity entry in the assay on Neutrophil [3] was “Dose-dependent effect”.

With `COc1c2cc3c(cc2nc2occc12)OCO3` [MACULINE], in the assay on A549, the IC50 turned out to be 9.5 µM.

For the molecule `COc1c2cc3c(cc2nc2occc12)O[C@@H](C(C)(C)O)CO3` [QUINOSUAVEOLINE B], the values for the IC50 (in assay [1]; in the assay on Neutrophil [4]) were 56.8 µM and 14.5 µM, respectively. For the same molecule, in the assay on Neutrophil [2], the result was inactive. Besides, in the assay on Neutrophil [3], the Activity result was “Dose-dependent effect”.

In the assay with A549, `COc1c2ccoc2nc2c(OC)c3c(cc12)OCO3` [FLINDERSIAMINE] gave an IC50 of 8.9 µM.
